According to ChEMBL document CHEMBL1255372 (2008):
Converted amounts (≈) assume the structure as drawn.

Tested on: Klebsiella pneumoniae
Test: Antibacterial activity against Klebsiella pneumoniae isolate VA367 with blaKPC-3, qnrB19, blaTEM-1, blaSHV-11, blaSHV-12, aac(6')-1b genes by CLSI method
Format: functional

| Compound | MIC [µg/mL] |
| --- | --- |
| CO/N=C(\C(=O)N[C@@H]1C(=O)N2C(C(=O)O)=C(COC(N)=O)CS[C@H]12)c1ccco1 [CEFUROXIME] | ≥ 64 |
| CC(C)(O/N=C(\C(=O)N[C@@H]1C(=O)N2C(C(=O)[O-])=C(C[n+]3ccccc3)CS[C@H]12)c1csc(N)n1)C(=O)O [CEFTAZIDIME] | ≥ 64 |
| C[C@@H](O)[C@H]1C(=O)N2C(C(=O)O)=C(S[C@@H]3CN[C@H](C(=O)N(C)C)C3)[C@H](C)[C@H]12 [MEROPENEM] | 2 (≈ 5.22 µM) |
| C[C@@H](O)[C@H]1C(=O)N2C(C(=O)O)=C(SCCNC=N)C[C@H]12 [IMIPENEM ANHYDROUS] | 2 (≈ 6.68 µM) |
| C[C@H]1COc2c(N3CCN(C)CC3)c(F)cc3c(=O)c(C(=O)O)cn1c23.C[C@H]1COc2c(N3CCN(C)CC3)c(F)cc3c(=O)c(C(=O)O)cn1c23.O [LEVOFLOXACIN] | ≥ 8 |
| GENTAMICIN | 4 |
| NC[C@H]1O[C@H](O[C@H]2[C@H](O)[C@@H](O[C@H]3O[C@H](CO)[C@@H](O)[C@H](N)[C@H]3O)[C@H](N)C[C@@H]2N)[C@H](N)C[C@@H]1O [TOBRAMYCIN] | ≥ 16 |

Tested on: Klebsiella pneumoniae
Test: Antibacterial activity against Klebsiella pneumoniae isolate VA367 with blaKPC-3, qnrB19, blaTEM-1, blaSHV-11, blaSHV-12, aac(6')-1b genes by Etest method
Format: functional

| Compound | MIC [µg/mL] |
| --- | --- |
| C[C@@H](O)[C@H]1C(=O)N2C(C(=O)O)=C(S[C@@H]3CN[C@H](C(=O)N(C)C)C3)[C@H](C)[C@H]12 [MEROPENEM] | 8 (≈ 20.9 µM) |
| C[C@@H](O)[C@H]1C(=O)N2C(C(=O)O)=C(SCCNC=N)C[C@H]12 [IMIPENEM ANHYDROUS] | 16 (≈ 53.4 µM) |
| C[C@H]1COc2c(N3CCN(C)CC3)c(F)cc3c(=O)c(C(=O)O)cn1c23.C[C@H]1COc2c(N3CCN(C)CC3)c(F)cc3c(=O)c(C(=O)O)cn1c23.O [LEVOFLOXACIN] | ≥ 32 |

Tested on: Escherichia coli
Test: Antibacterial activity against Escherichia coli J53 transconjugated with Klebsiella pneumoniae isolate VA367 containing blaKPC-3, qnrB19, blaTEM-1, blaSHV-11, aac(6')-1b genes by CLSI method
Format: functional

| Compound | MIC [µg/mL] |
| --- | --- |
| CO/N=C(\C(=O)N[C@@H]1C(=O)N2C(C(=O)O)=C(COC(N)=O)CS[C@H]12)c1ccco1 [CEFUROXIME] | ≥ 64 |
| CC(C)(O/N=C(\C(=O)N[C@@H]1C(=O)N2C(C(=O)[O-])=C(C[n+]3ccccc3)CS[C@H]12)c1csc(N)n1)C(=O)O [CEFTAZIDIME] | 32 (≈ 58.5 µM) |
| C[C@@H](O)[C@H]1C(=O)N2C(C(=O)O)=C(S[C@@H]3CN[C@H](C(=O)N(C)C)C3)[C@H](C)[C@H]12 [MEROPENEM] | 1 (≈ 2.61 µM) |
| C[C@@H](O)[C@H]1C(=O)N2C(C(=O)O)=C(SCCNC=N)C[C@H]12 [IMIPENEM ANHYDROUS] | 4 (≈ 13.4 µM) |
| GENTAMICIN | < 1 |
| NC[C@H]1O[C@H](O[C@H]2[C@H](O)[C@@H](O[C@H]3O[C@H](CO)[C@@H](O)[C@H](N)[C@H]3O)[C@H](N)C[C@@H]2N)[C@H](N)C[C@@H]1O [TOBRAMYCIN] | ≥ 16 |

Tested on: Escherichia coli
Test: Antibacterial activity against Escherichia coli J53 transconjugated with Klebsiella pneumoniae isolate VA367 containing blaKPC-3, qnrB19, blaTEM-1, blaSHV-11, aac(6')-1b genes by Etest method
Format: functional
Procedure, shortened: (§1)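 Test strains were E. coli J53 (rifampin-resistant recipient) transconjugants obtained by conjugation with the K. pneumoniae donor isolate. After overnight incubation, the donor–recipient mixture was plated on MacConkey agar containing ceftazidime (10 mg/liter) plus rifampin (100 mg/liter) to select transconjugants. Etest conditions are not described.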

| Compound | MIC [µg/mL] |
| --- | --- |
| C[C@@H](O)[C@H]1C(=O)N2C(C(=O)O)=C(S[C@@H]3CN[C@H](C(=O)N(C)C)C3)[C@H](C)[C@H]12 [MEROPENEM] | 4 (≈ 10.4 µM) |
| C[C@@H](O)[C@H]1C(=O)N2C(C(=O)O)=C(SCCNC=N)C[C@H]12 [IMIPENEM ANHYDROUS] | 4 (≈ 13.4 µM) |
| C[C@H]1COc2c(N3CCN(C)CC3)c(F)cc3c(=O)c(C(=O)O)cn1c23.C[C@H]1COc2c(N3CCN(C)CC3)c(F)cc3c(=O)c(C(=O)O)cn1c23.O [LEVOFLOXACIN] | 0.75 |

Tested on: Klebsiella pneumoniae
Test: Antibacterial activity against Klebsiella pneumoniae isolate VA375 with blaKPC-3, qnrA1, blaTEM-1, blaSHV-11 genes by CLSI method
Format: functional

| Compound | MIC [µg/mL] |
| --- | --- |
| CO/N=C(\C(=O)N[C@@H]1C(=O)N2C(C(=O)O)=C(COC(N)=O)CS[C@H]12)c1ccco1 [CEFUROXIME] | ≥ 64 |
| CC(C)(O/N=C(\C(=O)N[C@@H]1C(=O)N2C(C(=O)[O-])=C(C[n+]3ccccc3)CS[C@H]12)c1csc(N)n1)C(=O)O [CEFTAZIDIME] | ≥ 64 |
| C[C@@H](O)[C@H]1C(=O)N2C(C(=O)O)=C(S[C@@H]3CN[C@H](C(=O)N(C)C)C3)[C@H](C)[C@H]12 [MEROPENEM] | 1 (≈ 2.61 µM) |
| C[C@@H](O)[C@H]1C(=O)N2C(C(=O)O)=C(SCCNC=N)C[C@H]12 [IMIPENEM ANHYDROUS] | 2 (≈ 6.68 µM) |
| GENTAMICIN | > 16 |
| NC[C@H]1O[C@H](O[C@H]2[C@H](O)[C@@H](O[C@H]3O[C@H](CO)[C@@H](O)[C@H](N)[C@H]3O)[C@H](N)C[C@@H]2N)[C@H](N)C[C@@H]1O [TOBRAMYCIN] | ≥ 16 |

Tested on: Klebsiella pneumoniae
Test: Antibacterial activity against Klebsiella pneumoniae isolate VA375 with blaKPC-3, qnrA1, blaTEM-1, blaSHV-11 genes by Etest method
Format: functional

| Compound | MIC [µg/mL] |
| --- | --- |
| C[C@@H](O)[C@H]1C(=O)N2C(C(=O)O)=C(S[C@@H]3CN[C@H](C(=O)N(C)C)C3)[C@H](C)[C@H]12 [MEROPENEM] | 4 (≈ 10.4 µM) |
| C[C@@H](O)[C@H]1C(=O)N2C(C(=O)O)=C(SCCNC=N)C[C@H]12 [IMIPENEM ANHYDROUS] | 8 (≈ 26.7 µM) |
| C[C@H]1COc2c(N3CCN(C)CC3)c(F)cc3c(=O)c(C(=O)O)cn1c23.C[C@H]1COc2c(N3CCN(C)CC3)c(F)cc3c(=O)c(C(=O)O)cn1c23.O [LEVOFLOXACIN] | 0.75 |

Tested on: Escherichia coli
Test: Antibacterial activity against Escherichia coli J53 transconjugated with Klebsiella pneumoniae isolate VA375 containing qnrA1, blaTEM-1, blaSHV-11genes by CLSI method
Format: functional

| Compound | MIC [µg/mL] |
| --- | --- |
| CO/N=C(\C(=O)N[C@@H]1C(=O)N2C(C(=O)O)=C(COC(N)=O)CS[C@H]12)c1ccco1 [CEFUROXIME] | ≥ 64 |
| CC(C)(O/N=C(\C(=O)N[C@@H]1C(=O)N2C(C(=O)[O-])=C(C[n+]3ccccc3)CS[C@H]12)c1csc(N)n1)C(=O)O [CEFTAZIDIME] | ≥ 64 |
| C[C@@H](O)[C@H]1C(=O)N2C(C(=O)O)=C(S[C@@H]3CN[C@H](C(=O)N(C)C)C3)[C@H](C)[C@H]12 [MEROPENEM] | ≤ 0.25 |
| C[C@@H](O)[C@H]1C(=O)N2C(C(=O)O)=C(SCCNC=N)C[C@H]12 [IMIPENEM ANHYDROUS] | ≤ 1 |
| GENTAMICIN | 4 |
| NC[C@H]1O[C@H](O[C@H]2[C@H](O)[C@@H](O[C@H]3O[C@H](CO)[C@@H](O)[C@H](N)[C@H]3O)[C@H](N)C[C@@H]2N)[C@H](N)C[C@@H]1O [TOBRAMYCIN] | 4 (≈ 8.56 µM) |

Tested on: Escherichia coli
Test: Antibacterial activity against Escherichia coli J53 transconjugated with Klebsiella pneumoniae isolate VA375 containing qnrA1, blaTEM-1, blaSHV-11genes by Etest method
Format: functional
Procedure, shortened: as §1

| Compound | MIC [µg/mL] |
| --- | --- |
| C[C@@H](O)[C@H]1C(=O)N2C(C(=O)O)=C(S[C@@H]3CN[C@H](C(=O)N(C)C)C3)[C@H](C)[C@H]12 [MEROPENEM] | 0.38 (≈ 0.991 µM) |
| C[C@@H](O)[C@H]1C(=O)N2C(C(=O)O)=C(SCCNC=N)C[C@H]12 [IMIPENEM ANHYDROUS] | 0.38 (≈ 1.27 µM) |
| C[C@H]1COc2c(N3CCN(C)CC3)c(F)cc3c(=O)c(C(=O)O)cn1c23.C[C@H]1COc2c(N3CCN(C)CC3)c(F)cc3c(=O)c(C(=O)O)cn1c23.O [LEVOFLOXACIN] | 1.5 |

Tested on: Escherichia coli
Test: Antibacterial activity against Escherichia coli J53 by CLSI method
Format: functional

| Compound | MIC [µg/mL] |
| --- | --- |
| CO/N=C(\C(=O)N[C@@H]1C(=O)N2C(C(=O)O)=C(COC(N)=O)CS[C@H]12)c1ccco1 [CEFUROXIME] | 16 (≈ 37.7 µM) |
| CC(C)(O/N=C(\C(=O)N[C@@H]1C(=O)N2C(C(=O)[O-])=C(C[n+]3ccccc3)CS[C@H]12)c1csc(N)n1)C(=O)O [CEFTAZIDIME] | ≤ 1 |
| C[C@@H](O)[C@H]1C(=O)N2C(C(=O)O)=C(S[C@@H]3CN[C@H](C(=O)N(C)C)C3)[C@H](C)[C@H]12 [MEROPENEM] | ≤ 0.25 |
| C[C@@H](O)[C@H]1C(=O)N2C(C(=O)O)=C(SCCNC=N)C[C@H]12 [IMIPENEM ANHYDROUS] | ≤ 1 |
| C[C@H]1COc2c(N3CCN(C)CC3)c(F)cc3c(=O)c(C(=O)O)cn1c23.C[C@H]1COc2c(N3CCN(C)CC3)c(F)cc3c(=O)c(C(=O)O)cn1c23.O [LEVOFLOXACIN] | ≤ 0.25 |
| GENTAMICIN | < 1 |
| NC[C@H]1O[C@H](O[C@H]2[C@H](O)[C@@H](O[C@H]3O[C@H](CO)[C@@H](O)[C@H](N)[C@H]3O)[C@H](N)C[C@@H]2N)[C@H](N)C[C@@H]1O [TOBRAMYCIN] | ≤ 1 |

Tested on: Escherichia coli
Test: Antibacterial activity against Escherichia coli J53 by Etest method
Format: functional

| Compound | MIC [µg/mL] |
| --- | --- |
| C[C@@H](O)[C@H]1C(=O)N2C(C(=O)O)=C(S[C@@H]3CN[C@H](C(=O)N(C)C)C3)[C@H](C)[C@H]12 [MEROPENEM] | 0.047 (≈ 0.123 µM) |
| C[C@H]1COc2c(N3CCN(C)CC3)c(F)cc3c(=O)c(C(=O)O)cn1c23.C[C@H]1COc2c(N3CCN(C)CC3)c(F)cc3c(=O)c(C(=O)O)cn1c23.O [LEVOFLOXACIN] | 0.25 |
